Activity calls are given as the source filed them. The rule behind the calls is not given here.
Key:
Type in all cases: cell-based
Settings in all cases: Homo sapiens
HEK293 [1] = assay: Induction of microtubule stabilization in HEK293 cells assessed as increase in acetylated alpha tubulin levels at 10 uM after 4 hrs by ELISA relative to control
Summary of the method: (§1)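 HEK-293 cells were exposed to the test compound at 1 or 10 μM for 4 h. Acetylated α-tubulin and total α-tubulin were then measured by ELISA in cell lysates. Levels are expressed relative to vehicle-treated control cells, as the average and SD of triplicate assays. Significance was tested by one-way ANOVA with Dunnett's post-hoc test. Changes in α-tubulin below 15% are treated as assay-to-assay variability.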

HEK293 [2] = assay: Induction of microtubule stabilization in HEK293 cells assessed as increase in acetylated alpha tubulin levels at 1 uM after 4 hrs by ELISA relative to control; summary of the method: as §1
HEK293 [3] = assay: Induction of microtubule disruption in HEK293 cells assessed as total alpha tubulin levels at 1 uM after 4 hrs by ELISA relative to control; summary of the method: as §1
HEK293 [4] = assay: Induction of microtubule disruption in HEK293 cells assessed as total alpha tubulin levels at 10 uM after 4 hrs by ELISA relative to control; summary of the method: as §1
HEK293 [5] = assay: Induction of microtubule disruption in HEK293 cells assessed as total alpha tubulin levels after 4 hrs by ELISA relative to control
Summary of the method: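 Total α-tubulin was measured by ELISA in lysates of HEK-293 cells after 4 h incubation with the test compound. Levels are expressed relative to vehicle-treated control cells. Significance was assessed by one-way ANOVA with Dunnett's post-hoc analysis.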

Row | Structure (SMILES) | fold change (FC) (HEK293 [1]) | fold change (FC) (HEK293 [2]) | fold change (FC) (HEK293 [3]) | fold change (FC) (HEK293 [4]) | Activity (HEK293 [5]) | Activity (HEK293 [1]) | Activity (HEK293 [2])
1 | C[C@@H](Nc1c(-c2c(F)cc(F)cc2F)c(Cl)nc2ncnn12)C1(C)N=N1 | 4.28 | 1.42 | 0.92 | 0.89 | – | – | –
2 | CN(C)CCCOc1cc(F)c(-c2c(Cl)nc3ncnn3c2NCC2(C)N=N2)c(F)c1 | 0.29 | 10.5 | 0.36 | 0.19 | Dose-dependent effect | – | –
3 | CC1(CNc2c(-c3c(F)cc(F)cc3F)c(Cl)nc3ncnn23)N=N1 | 3.42 | 1.56 | 1.08 | 1.03 | – | – | –
4 | C[C@H](Nc1c(-c2c(F)cc(F)cc2F)c(Cl)nc2ncnn12)C1(C)N=N1 | 1.85 | – | – | 0.94 | – | – | –
5 | C[C@H](Nc1c(-c2c(F)cc(F)cc2F)c(N=[N+]=[N-])nc2ncnn12)C(F)(F)F | – | – | – | – | – | inactive | inactive
6 | C[C@H](Nc1c(-c2c(F)cc(OCCCN(C)C)cc2F)c(Cl)nc2ncnn12)C(F)(F)F | 0.3 | 5.83 | 0.29 | 0.14 | – | – | –
7 | C[C@H](Nc1c(-c2c(F)cc(OCCCN(C)C)cc2F)c(Cl)nc2ncnn12)C1(C)N=N1 | 0.28 | 6.7 | 0.69 | 0.78 | – | – | –
8 | CNCCCOc1cc(F)c(-c2c(Cl)nc3ncnn3c2N[C@@H](C)C(F)(F)F)c(F)c1 | 0.1 | 7.07 | 0.51 | 0.14 | – | – | –
9 | C[C@@H](Nc1c(-c2c(F)cc(OCCCN(C)C)cc2F)c(Cl)nc2ncnn12)C1(C)N=N1 | 0.93 | 21.7 | 0.73 | 1.01 | Dose-dependent effect | – | –
10 | [N-]=[N+]=Nc1c(-c2c(F)cc(F)cc2F)c(Cl)nc2ncnn12 | – | – | – | – | – | inactive | inactive
11 | CO[C@@H]1C[C@H]2CC[C@@H](C1)N2c1c(-c2c(F)cc(F)cc2F)c(Cl)nc2ncnn12 | 7.43 | 3.65 | 1.12 | 1.38 | – | – | –
12 | C[C@H](Nc1c(-c2c(F)cc(OCCCNC(=O)c3ccc(C4(C(F)(F)F)N=N4)cc3)cc2F)c(Cl)nc2ncnn12)C(F)(F)F | 3.65 | 1.3 | 1.31 | 0.88 | – | – | –

Source: ChEMBL document CHEMBL4118180, “Design, synthesis and evaluation of photoactivatable derivatives of microtubule (MT)-active [1,2,4]triazolo[1,5-a]pyrimidines” (Bioorg Med Chem Lett, 2018)
